Experimental data published in ChEMBL document CHEMBL4219100, “Discovery of selective EGFR modulator to inhibit L858R/T790M double mutants bearing a N-9-Diphenyl-9H-purin-2-amine scaffold” (Bioorg Med Chem, 2018).
pIC50: −log10 of the molar value.

Experiments:
Homo sapiens [1] = species on record: Homo sapiens; experiment: Selectivity ratio of IC50 for recombinant human GST-tagged EGFR cytoplasmic domain (668 to 1210 residues) expressed in baculovirus expression system to IC50 for recombinant human GST-tagged EGFR L858R/T790M double mutant cytoplasmic domain (668 to 1210 residues) expressed in baculovirus expression system
In short: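 Caliper mobility-shift kinase assay in 50 mM HEPES pH 7.5, 0.0015% Brij35, 2 mM DTT. Five-point DMSO dilution series, in duplicate. Enzyme (EGFR form as appropriate) was preincubated with compound for 10 min at room temperature. FAM-labeled peptide plus ATP was added, then 1 h at 28°C. Stopped with EDTA buffer. Percent inhibition came from substrate conversion; ratio taken as WT IC50 over L858R/T790M IC50.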

A549 = experiment: Cytotoxicity against human A549 cells expressing wild-type EGFR/K-ras mutant after 72 hrs by MTT assay; type: cell-based; conditions: A549, 72 h
In short: (§1)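 Cells grown in MEM with 10% FBS; about 4×10^3 cells per well seeded and held 24 h at 37°C in 5% CO₂. Compounds then added and culture continued 72 h. MTT added ([…]) for 4 h at 37°C. Formazan dissolved in DMSO and absorbance read at 492 nm against 630 nm reference. Each compound tested three times per line; IC50 is the mean of at least three determinations.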

HT-29 = experiment: Cytotoxicity against human HT-29 cells after 72 hrs by MTT assay; type: cell-based; conditions: HT-29, 72 h; in short: as §1
[2] = target: Epidermal growth factor receptor (Homo sapiens, UniProt P00533); experiment: Inhibition of recombinant human GST-tagged EGFR cytoplasmic domain (668 to 1210 residues) expressed in baculovirus expression system using FAM-labelled peptide as substrate pretreated for 10 mins followed by substrate addition measured after 1 hr by mobility shift assay
Homo sapiens [3] = species on record: Homo sapiens; experiment: Selectivity ratio of IC50 for human A549 cells expressing wild-type EGFR/K-Ras mutant to IC50 for human NCI-H1975 cells expressing EGFR L858R/T790M double mutant
[4] = target: Epidermal growth factor receptor (Homo sapiens, UniProt P00533, L858R/T790M); experiment: Inhibition of recombinant human GST-tagged EGFR L858R/T790M double mutant cytoplasmic domain (668 to 1210 residues) expressed in baculovirus expression system using FAM-labelled peptide as substrate pretreated for 10 mins followed by substrate addition measured after 1 hr by mobility shift assay; conditions: for pIC50: read-out: IC50
NCI-H1975 = experiment: Cytotoxicity against human NCI-H1975 cells expressing EGFR L858R/T790M double mutant after 72 hrs by MTT assay; type: functional, cell-based; conditions: NCI-H1975, 72 h; in short: as §1
[5] = target: Epidermal growth factor receptor (Homo sapiens, UniProt P00533, T790M); experiment: Inhibition of recombinant human GST-tagged EGFR T790M mutant cytoplasmic domain (668 to 1210 residues) expressed in baculovirus expression system using FAM-labelled peptide as substrate pretreated for 10 mins followed by substrate addition measured after 1 hr by mobility shift assay

Epidermal growth factor receptor (Homo sapiens, UniProt P00533, L858R/T790M), sequence (P00533 25-1210 T790M/L858R limits assumed): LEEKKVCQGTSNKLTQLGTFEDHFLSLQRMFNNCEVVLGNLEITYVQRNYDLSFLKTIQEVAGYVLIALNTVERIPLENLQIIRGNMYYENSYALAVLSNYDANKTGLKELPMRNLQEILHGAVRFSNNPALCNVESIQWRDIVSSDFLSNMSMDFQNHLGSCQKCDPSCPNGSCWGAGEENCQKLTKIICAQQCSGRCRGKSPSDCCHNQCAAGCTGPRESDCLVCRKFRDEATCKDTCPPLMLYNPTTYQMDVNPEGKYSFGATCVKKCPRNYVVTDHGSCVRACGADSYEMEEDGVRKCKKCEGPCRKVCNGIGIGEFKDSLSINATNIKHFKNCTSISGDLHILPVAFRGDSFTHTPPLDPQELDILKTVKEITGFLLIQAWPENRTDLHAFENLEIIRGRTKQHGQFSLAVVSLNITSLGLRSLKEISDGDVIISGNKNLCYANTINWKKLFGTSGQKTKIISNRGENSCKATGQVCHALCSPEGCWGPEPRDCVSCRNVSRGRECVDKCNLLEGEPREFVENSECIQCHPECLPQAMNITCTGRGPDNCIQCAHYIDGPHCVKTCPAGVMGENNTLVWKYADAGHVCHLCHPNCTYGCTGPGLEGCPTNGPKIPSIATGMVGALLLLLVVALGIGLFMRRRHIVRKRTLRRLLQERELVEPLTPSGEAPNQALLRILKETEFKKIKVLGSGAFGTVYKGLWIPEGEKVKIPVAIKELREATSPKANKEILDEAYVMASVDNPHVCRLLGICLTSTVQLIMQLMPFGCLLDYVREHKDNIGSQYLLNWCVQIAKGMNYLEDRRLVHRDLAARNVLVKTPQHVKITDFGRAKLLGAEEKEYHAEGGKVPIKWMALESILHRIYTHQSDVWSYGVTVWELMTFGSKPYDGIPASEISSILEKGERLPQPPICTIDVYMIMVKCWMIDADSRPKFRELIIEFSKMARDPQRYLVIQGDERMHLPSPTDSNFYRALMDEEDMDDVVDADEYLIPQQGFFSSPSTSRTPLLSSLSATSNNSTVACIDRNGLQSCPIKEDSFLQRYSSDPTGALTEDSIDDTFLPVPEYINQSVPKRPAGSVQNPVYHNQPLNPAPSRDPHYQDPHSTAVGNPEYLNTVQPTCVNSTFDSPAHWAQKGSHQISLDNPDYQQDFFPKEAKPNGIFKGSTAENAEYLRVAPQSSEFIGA
Epidermal growth factor receptor (Homo sapiens, UniProt P00533), sequence (P00533 whole entry, the tested form may be a part): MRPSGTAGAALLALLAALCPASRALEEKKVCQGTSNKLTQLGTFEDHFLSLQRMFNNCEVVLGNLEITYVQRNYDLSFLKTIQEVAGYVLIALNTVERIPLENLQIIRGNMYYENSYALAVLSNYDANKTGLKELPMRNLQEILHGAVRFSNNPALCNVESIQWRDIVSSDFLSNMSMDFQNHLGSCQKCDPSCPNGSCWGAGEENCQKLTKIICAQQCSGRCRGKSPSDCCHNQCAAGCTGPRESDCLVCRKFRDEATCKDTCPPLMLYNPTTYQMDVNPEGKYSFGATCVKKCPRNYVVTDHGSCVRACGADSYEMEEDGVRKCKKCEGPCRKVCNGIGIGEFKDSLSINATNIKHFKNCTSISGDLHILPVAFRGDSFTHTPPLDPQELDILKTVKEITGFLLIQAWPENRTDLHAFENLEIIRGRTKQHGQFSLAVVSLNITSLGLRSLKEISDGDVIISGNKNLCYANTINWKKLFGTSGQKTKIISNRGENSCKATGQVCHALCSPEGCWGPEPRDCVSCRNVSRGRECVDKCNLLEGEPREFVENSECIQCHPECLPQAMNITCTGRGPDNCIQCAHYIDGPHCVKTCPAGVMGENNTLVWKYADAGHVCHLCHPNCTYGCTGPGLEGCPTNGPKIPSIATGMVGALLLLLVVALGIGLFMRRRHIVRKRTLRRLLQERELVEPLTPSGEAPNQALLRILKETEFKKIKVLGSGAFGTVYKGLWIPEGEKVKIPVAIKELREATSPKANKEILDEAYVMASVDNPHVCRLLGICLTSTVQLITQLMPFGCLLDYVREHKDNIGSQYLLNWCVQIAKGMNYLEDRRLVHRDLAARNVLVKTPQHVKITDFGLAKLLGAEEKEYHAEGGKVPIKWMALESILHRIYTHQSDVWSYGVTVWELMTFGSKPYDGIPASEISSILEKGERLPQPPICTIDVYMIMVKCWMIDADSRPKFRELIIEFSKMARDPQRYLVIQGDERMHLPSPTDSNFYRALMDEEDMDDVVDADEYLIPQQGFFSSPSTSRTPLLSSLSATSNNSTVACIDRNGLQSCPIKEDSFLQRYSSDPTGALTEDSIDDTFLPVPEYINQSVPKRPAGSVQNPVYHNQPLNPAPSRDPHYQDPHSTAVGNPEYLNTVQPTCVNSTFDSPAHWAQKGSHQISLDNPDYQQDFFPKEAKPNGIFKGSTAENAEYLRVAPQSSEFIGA

| SMILES | Ratio IC50 (Homo sapiens [1]) | pIC50 (A549) | pIC50 (HT-29) | pIC50 [2] | Ratio IC50 (Homo sapiens [3]) | pIC50 [4] | pIC50 (NCI-H1975) | pIC50 [5] | IC50 ([4]; read-out: pIC50 (converted)) |
| --- | --- | --- | --- | --- | --- | --- | --- | --- | --- |
| C=CC(=O)Nc1cc(Nc2ncc3nc(Nc4ccccc4)n(C(C)C)c3n2)c(OC)cc1N(C)CCN(C)C | 8 | 5.85 | 5.33 | 7.39 | 31 | 8.29 | 7.34 |  |  |
| C=CC(=O)Nc1cc(Nc2ncc3ncn(-c4ccc(F)c(Br)c4)c3n2)c(OC)cc1N(C)CCN(C)C | 4.3 | 5.52 | 5.44 | 8.00 | 86 | 8.64 | 7.46 |  |  |
| C=CC(=O)Nc1cc(Nc2ncc3ncn(-c4ccccc4F)c3n2)c(OC)cc1N(C)CCN(C)C |  | 5.24 | 5.01 |  | < 1 |  | 5.17 |  |  |
| C=CC(=O)Nc1cc(Nc2ncc3ncn(-c4ccc(C(C)C)cc4)c3n2)c(OC)cc1N(C)CCN(C)C | 6 | 4.84 | 4.82 | 7.60 | 196 | 8.38 | 7.13 |  |  |
| C=CC(=O)Nc1cc(Nc2ncc3[nH]c(=O)n(-c4ccc(I)cc4)c3n2)c(OC)cc1N(C)CCN(C)C |  | 5.91 | 5.32 |  | 15 |  | 6.08 |  |  |
| C=CC(=O)Nc1cc(Nc2ncc3nc(Nc4ccccc4)n(C)c3n2)c(OC)cc1N(C)CCN(C)C | 8.3 | 5.22 | 5.06 | 7.65 | 160 | 8.57 | 7.42 | 8.46 | 2.69 nM |
| C=CC(=O)Nc1cc(Nc2ncc3[nH]c(=O)n(-c4ccc(I)cc4)c3n2)c(OC)cc1N1CCN(C)CC1 |  | 6.31 | 4.41 |  | < 1 |  | 4.98 |  |  |
| C=CC(=O)Nc1cc(Nc2ncc3ncn(C4CCCC4)c3n2)c(OC)cc1N(C)CCN(C)C |  | 5.54 | 4.68 |  | 9 |  | 6.48 |  |  |
| C=CC(=O)Nc1cc(Nc2ncc3ncn(-c4ccc(Br)cc4)c3n2)c(OC)cc1N(C)CCN(C)C |  | 5.94 | 5.84 |  | 8 |  | 6.85 |  |  |
| C=CC(=O)Nc1cc(Nc2ncc3ncn(-c4ccc(F)cc4)c3n2)c(OC)cc1N(C)CCN(C)C | 5.6 | 6.38 | 4.92 | 7.74 | 7 | 8.49 | 7.21 | 8.24 |  |
| C=CC(=O)Nc1cc(Nc2ncc3ncn(-c4ccc(I)cc4)c3n2)c(OC)cc1N(C)CCN(C)C | 4.9 | 5.06 | 5.02 | 7.77 | 115 | 8.46 | 7.12 | 8.33 |  |
| C=CC(=O)Nc1cc(Nc2ncc3ncn(-c4ccc(I)cc4)c3n2)c(OC)cc1N1CCN(C)CC1 |  | 5.20 | 4.68 |  | < 1 |  | 5.14 |  |  |
| C=CC(=O)Nc1cc(Nc2ncc3nc(Nc4ccccc4)n(C4CCCC4)c3n2)c(OC)cc1N(C)CCN(C)C |  | 6.11 | 4.94 |  | 3 |  | 6.64 |  |  |
| C=CC(=O)Nc1cc(Nc2ncc3ncn(-c4ccccc4Br)c3n2)c(OC)cc1N(C)CCN(C)C |  | 5.68 | 4.79 |  | 1 |  | 5.74 |  |  |
| C=CC(=O)Nc1cc(Nc2ncc3[nH]c(=O)n(-c4ccc(C(C)C)cc4)c3n2)c(OC)cc1N1CCN(C)CC1 |  | 5.69 | 4.84 |  | 1 |  | 5.67 |  |  |
| C=CC(=O)Nc1cc(Nc2ncc3ncn(-c4ccccc4Cl)c3n2)c(OC)cc1N(C)CCN(C)C |  | 4.90 | 4.95 |  | 7 |  | 5.77 |  |  |
| C=CC(=O)Nc1cc(Nc2ncc3ncn(-c4ccccc4)c3n2)c(OC)cc1N(C)CCN(C)C |  | 6.24 | 5.09 |  | 58 |  | 6.96 |  |  |
| C=CC(=O)Nc1cc(Nc2ncc3ncn(-c4ccc(CC)cc4)c3n2)c(OC)cc1N(C)CCN(C)C |  | 5.71 | 5.09 |  | 16 |  | 6.89 |  |  |
| C=CC(=O)Nc1cc(Nc2ncc3ncn(-c4ccc(Cl)cc4Cl)c3n2)c(OC)cc1N(C)CCN(C)C |  | 4.95 | 4.69 |  | 7 |  | 5.79 |  |  |
| C=CC(=O)Nc1cc(Nc2nccc(-c3cn(C)c4ccccc34)n2)c(OC)cc1N(C)CCN(C)C [OSIMERTINIB] |  | 6.06 | 6.19 |  |  |  | […] |  |  |
| C=CC(=O)Nc1cc(Nc2ncc3ncn(-c4ccc(C(C)C)cc4)c3n2)c(OC)cc1N1CCN(C)CC1 |  | 5.03 | 5.11 |  | 5 |  | 5.71 |  |  |
| C=CC(=O)Nc1cc(Nc2ncc3ncn(-c4ccc(C)cc4)c3n2)c(OC)cc1N(C)CCN(C)C |  | 6.44 | 5.03 |  | 3 |  | 6.85 |  |  |
| C=CC(=O)Nc1cc(Nc2ncc3ncn(-c4ccc(F)c(Cl)c4)c3n2)c(OC)cc1N(C)CCN(C)C |  | 5.28 | 5.79 |  | 35 |  | 7.00 |  |  |
| C=CC(=O)Nc1cc(Nc2ncc3ncn(-c4ccc(I)cc4)c3n2)c(OC)cc1N1CCOCC1 |  | 5.82 | 4.45 |  | < 1 |  | 4.53 |  |  |
| C=CC(=O)Nc1cc(Nc2ncc3[nH]c(=O)n(-c4ccc(I)cc4)c3n2)c(OC)cc1N1CCOCC1 |  | 4.73 | 4.71 |  | 4 |  | 5.37 |  |  |
| C=CC(=O)Nc1cc(Nc2ncc3[nH]c(=O)n(-c4ccc(C(C)C)cc4)c3n2)c(OC)cc1N1CCOCC1 |  | 5.93 | 5.81 |  | < 1 |  | 5.39 |  |  |
| C=CC(=O)Nc1cc(Nc2ncc3ncn(-c4ccc(Cl)cc4)c3n2)c(OC)cc1N(C)CCN(C)C | 7 | 5.73 | 5.11 | 7.81 | 30 | 8.41 | 7.07 | 8.19 |  |
| C=CC(=O)Nc1cc(Nc2ncc3ncn(-c4ccc(C(C)C)cc4)c3n2)c(OC)cc1N1CCOCC1 |  | 5.37 | 4.64 |  | < 1 |  | 5.29 |  |  |
| C=CC(=O)Nc1cc(Nc2ncc3ncn(-c4ccc(OC)cc4)c3n2)c(OC)cc1N(C)CCN(C)C |  | 5.48 | 5.76 |  | 42 |  | 6.80 |  |  |
